# According to paper PMC4869831 (Nature structural & molecular biology, 2011):
# Assays:
# IGF-IR = conditions: equally potent on both kinases in vitro; cited from earlier work
# ATR = ATR (Mus musculus, UniProt Q9JKK8); type: cell-based; conditions: increasing doses of caffeine
# In short: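 3T3 TopBP1-ER mouse cells (15000/well) were plated the day before on gelatine-coated wells. Graded caffeine doses were added for 15 min at 37 °C, then 4-OHT for 60 min at 37 °C. Cells were paraformaldehyde-fixed and stained for γH2AX by immunofluorescence. Automated 10x imaging gave mean γH2AX per DAPI-masked nucleus from ≥300 cells/well. Values were normalized to no-4-OHT (min) and 4-OHT-only (max) controls. Error bars s.d.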
# Sequence of ATR (Q9JKK8 whole entry): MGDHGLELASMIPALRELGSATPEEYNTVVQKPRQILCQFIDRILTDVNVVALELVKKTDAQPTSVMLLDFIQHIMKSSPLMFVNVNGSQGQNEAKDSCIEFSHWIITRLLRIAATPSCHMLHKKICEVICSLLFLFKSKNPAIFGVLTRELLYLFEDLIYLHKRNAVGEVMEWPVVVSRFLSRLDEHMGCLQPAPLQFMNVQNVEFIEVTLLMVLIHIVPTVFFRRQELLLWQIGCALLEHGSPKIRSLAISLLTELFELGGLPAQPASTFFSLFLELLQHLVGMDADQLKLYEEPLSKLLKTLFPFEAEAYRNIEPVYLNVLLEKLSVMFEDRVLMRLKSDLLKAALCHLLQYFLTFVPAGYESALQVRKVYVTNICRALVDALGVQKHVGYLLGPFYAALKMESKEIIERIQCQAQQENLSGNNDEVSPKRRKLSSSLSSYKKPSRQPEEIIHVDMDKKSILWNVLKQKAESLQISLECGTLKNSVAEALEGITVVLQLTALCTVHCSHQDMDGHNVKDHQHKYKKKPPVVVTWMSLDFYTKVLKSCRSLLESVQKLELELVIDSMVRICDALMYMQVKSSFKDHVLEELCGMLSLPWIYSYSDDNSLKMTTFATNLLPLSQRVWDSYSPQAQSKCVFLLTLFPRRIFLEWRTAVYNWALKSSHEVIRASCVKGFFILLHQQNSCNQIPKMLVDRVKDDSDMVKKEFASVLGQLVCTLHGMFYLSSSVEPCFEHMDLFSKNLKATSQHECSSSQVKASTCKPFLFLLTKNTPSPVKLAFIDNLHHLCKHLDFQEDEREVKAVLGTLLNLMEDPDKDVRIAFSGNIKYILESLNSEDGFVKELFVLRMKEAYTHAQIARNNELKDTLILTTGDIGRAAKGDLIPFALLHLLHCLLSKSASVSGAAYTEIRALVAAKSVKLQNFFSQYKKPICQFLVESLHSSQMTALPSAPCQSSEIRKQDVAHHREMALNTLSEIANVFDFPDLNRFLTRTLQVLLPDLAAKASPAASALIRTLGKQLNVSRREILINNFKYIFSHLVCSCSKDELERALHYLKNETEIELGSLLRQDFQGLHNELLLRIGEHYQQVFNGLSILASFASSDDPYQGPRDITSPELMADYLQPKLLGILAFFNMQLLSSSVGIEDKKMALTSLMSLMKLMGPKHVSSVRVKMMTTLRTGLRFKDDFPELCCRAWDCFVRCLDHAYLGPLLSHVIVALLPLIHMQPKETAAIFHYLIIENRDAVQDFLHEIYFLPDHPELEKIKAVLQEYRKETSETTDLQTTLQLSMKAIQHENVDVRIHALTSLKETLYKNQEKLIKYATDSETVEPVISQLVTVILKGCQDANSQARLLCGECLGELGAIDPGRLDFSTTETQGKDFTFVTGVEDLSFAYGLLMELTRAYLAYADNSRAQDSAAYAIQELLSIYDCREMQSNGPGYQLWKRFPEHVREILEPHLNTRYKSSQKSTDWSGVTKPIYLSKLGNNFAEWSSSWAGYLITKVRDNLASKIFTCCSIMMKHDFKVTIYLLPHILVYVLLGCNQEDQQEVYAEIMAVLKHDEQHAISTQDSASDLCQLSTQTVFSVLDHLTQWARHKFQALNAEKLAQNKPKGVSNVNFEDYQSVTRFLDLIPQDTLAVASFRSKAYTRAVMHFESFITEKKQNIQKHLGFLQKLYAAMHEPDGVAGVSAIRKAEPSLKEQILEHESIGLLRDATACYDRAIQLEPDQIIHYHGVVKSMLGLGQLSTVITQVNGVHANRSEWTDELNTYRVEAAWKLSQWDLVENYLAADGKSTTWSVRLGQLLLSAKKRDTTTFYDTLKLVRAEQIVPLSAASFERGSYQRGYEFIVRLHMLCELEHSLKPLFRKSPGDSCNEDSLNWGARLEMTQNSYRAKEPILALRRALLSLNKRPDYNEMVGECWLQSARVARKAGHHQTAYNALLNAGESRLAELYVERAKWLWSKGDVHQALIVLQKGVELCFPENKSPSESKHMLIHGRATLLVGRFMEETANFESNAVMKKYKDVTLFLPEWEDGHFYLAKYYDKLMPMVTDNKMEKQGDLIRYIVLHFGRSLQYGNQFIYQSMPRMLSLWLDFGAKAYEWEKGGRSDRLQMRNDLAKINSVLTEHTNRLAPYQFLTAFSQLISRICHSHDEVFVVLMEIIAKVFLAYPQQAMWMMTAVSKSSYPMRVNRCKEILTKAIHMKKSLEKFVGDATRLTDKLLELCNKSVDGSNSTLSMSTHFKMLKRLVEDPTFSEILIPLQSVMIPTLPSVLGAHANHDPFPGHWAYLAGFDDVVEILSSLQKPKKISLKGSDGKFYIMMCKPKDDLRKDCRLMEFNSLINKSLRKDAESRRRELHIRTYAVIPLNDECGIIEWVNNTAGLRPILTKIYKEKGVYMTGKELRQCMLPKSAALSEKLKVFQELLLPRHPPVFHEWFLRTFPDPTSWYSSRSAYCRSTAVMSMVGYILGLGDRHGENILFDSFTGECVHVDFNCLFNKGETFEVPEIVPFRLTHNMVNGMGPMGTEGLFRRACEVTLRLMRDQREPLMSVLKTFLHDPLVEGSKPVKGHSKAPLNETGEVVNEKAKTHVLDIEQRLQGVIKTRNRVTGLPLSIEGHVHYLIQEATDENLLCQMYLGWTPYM
smiles,measurement,setting,value
Nc1ncnc2c1c(-c1cccc(OCc3ccccc3)c1)cn2[C@H]1C[C@@H](CN2CCC2)C1 [NVP-AEW541],selectivity against IGF-IR vs InsR in cellulo,IGF-IR,26 fold
Cn1c(=O)c2c(ncn2C)n(C)c1=O [Caffeine],nuclear γH2AX signal induced by 4-OHT,ATR,stepwise decrease in the γH2AX signal
